Compound activity deposited in PubChem BioAssay by several laboratories.
PLC-beta3 inh: PLC-beta3 (human) inhibition, primary screen. 370,000 compounds, 0.18% hits. Purified PLC-beta3, fluorogenic substrate, fluorescence. inhibition, % at 12.2 µM. Q01970. AID 720704; in the data active means inhibition above about 11%;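 further: 0% = median of compound wells on plate and 100% = full blocker control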
Rpn11 block: blocks the human proteasome subunit Rpn11 | human 26S proteasome, Ub4-pepOG fluorescence polarization; 20S core pre-blocked with epoxomicin | AID 588493 | 360,000 compounds, 0.59% hits | inhibition, % at 20 µM;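 active means inhibition at 20 µM, scaled to each plate's controls, above about 33%, limit read from the data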
Target sequence (O00487 whole entry, looked up): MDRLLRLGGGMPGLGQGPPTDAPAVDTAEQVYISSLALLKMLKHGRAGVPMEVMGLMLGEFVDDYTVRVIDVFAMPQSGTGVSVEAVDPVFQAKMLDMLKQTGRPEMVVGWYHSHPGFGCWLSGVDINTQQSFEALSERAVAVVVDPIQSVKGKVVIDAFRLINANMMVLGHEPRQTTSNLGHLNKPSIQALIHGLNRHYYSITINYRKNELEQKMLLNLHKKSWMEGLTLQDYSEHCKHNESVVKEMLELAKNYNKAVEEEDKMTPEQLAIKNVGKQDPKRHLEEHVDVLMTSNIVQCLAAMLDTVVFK
UCH37 DUB inh: inhibitors of human deubiquitinating enzyme UCH37; Q9Y5K5; purified proteasome/UCH37, Ub-AMC cleavage fluorescence; inhibition, % (concentration not given with the values); 330,000 compounds, 0.33% hits; AID 588478;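 active means mean inhibition over replicate wells above about 20%, limit read from the data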;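 further: 0% = compound-free wells with enzyme and 100% = wells lacking proteasome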
Target sequence (Q9Y5K5 whole entry, looked up): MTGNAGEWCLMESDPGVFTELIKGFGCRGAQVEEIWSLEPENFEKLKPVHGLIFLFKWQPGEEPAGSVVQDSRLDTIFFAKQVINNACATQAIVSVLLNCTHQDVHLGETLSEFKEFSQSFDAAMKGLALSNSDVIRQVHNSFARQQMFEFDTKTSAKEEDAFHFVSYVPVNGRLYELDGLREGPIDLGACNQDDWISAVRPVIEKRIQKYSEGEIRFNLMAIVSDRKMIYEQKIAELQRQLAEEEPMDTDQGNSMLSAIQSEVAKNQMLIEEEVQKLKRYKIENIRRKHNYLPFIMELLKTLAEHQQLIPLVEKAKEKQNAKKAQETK
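system = Proteasome-associated human UCH37 deubiquitinase | amount = 0.15 nM proteasome as dispensed | medium = pH 7.4 Tris-HCl (50 mM) with ovalbumin, ATP-MgCl2, DTT | incubation = 30 min preincubation with enzyme, 25 min cleavage at room temperature | detection = AMC fluorescence 355/460 nm | read-out basis = percent inhibition | controls = no-proteasome and no-compound wells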
PLC-gamma1 inh: PLC-gamma1 (human) inhibition, primary screen | purified PLC-gamma1, fluorogenic substrate, fluorescence | inhibition, % at 12.2 µM | 370,000 compounds, 0.84% hits | AID 720700
PLCg1 ctr: inhibits human PLC-gamma1 in PLC-beta3 counter-screen | shares compounds with PLC-gamma1 inh | inhibition, % at 12.3 µM | AID 743258 | purified PLC-gamma1, fluorogenic substrate, fluorescence | 3,300 compounds, 3.1% hits
PLCbeta3 conf: human PLC-beta3 inhibition, confirmation. inhibition, % at 12.3 µM. 3,300 compounds, 1% hits. AID 743261. shares compounds with PLC-gamma1 inh. purified PLC-beta3, fluorogenic substrate fluorescence; in the data active means inhibition above about 11%
The depositor's hits bear a star; · = not tested or not shown. Most compounds without a hit are left out; they make up all but 1.7% or so of the library. Unless noted, no stated cut-off is given here; in the data, active means inhibition above about 9.5%; inactive means the rest.

SMILES | PLC-beta3 inh | Rpn11 block | UCH37 DUB inh | PLC-gamma1 inh | PLCg1 ctr | PLCbeta3 conf
CC(=NNC(=O)CN1CCN(Cc2ccccc2Cl)CC1)c1ccco1 | · | · | 4.2 | · | · | ·
CCC/C(O)=C1\C(=O)CCCC1=NC(C)C(=O)O (stereo not drawn) | 6.9 | -4.4 | 3.1 | 9.8* | -8.0 | -2.4
CCN(CC)C(=O)C1=C(C)N(Cc2ccc(C(C)(C)C)cc2)C(=O)C(CC(=O)NC2CCCC2)C1 (stereo not drawn) | 4.6 | 0.8 | · | 11.5* | -4.7 | 2.0
CSc1nc2c(c(C(F)(F)F)n1)CC(C)CC2 (stereo not drawn) | -3.0 | 3.5 | 6.3 | 9.6* | 1.9 | 1.2
CC(=O)Nc1ccc(S(=O)(=O)N(CCc2ccccc2)CC(=O)NN=Cc2ccc(C(=O)O)cc2)cc1 | · | · | 5.2 | · | · | ·
COc1ccc(NC(=O)c2sc3cc(C(F)(F)F)cnc3c2-c2cccs2)cc1 | 0.7 | -4.0 | -14.3 | 11.1* | -25.6 | -25.4
COc1ccc(Cn2nnnc2C(C(C)C)N2CCN(c3ccccc3OC)CC2)cc1 (stereo not drawn) | 6.3 | 5.5 | 4.8 | 11.5* | 1.0 | 3.5
O=C(Cc1cccc2ccccc12)NN=C1CCCc2ccccc21 | · | · | 0.3 | · | · | ·
CC1(CC(=O)NN=Cc2cc(Br)c(O)cc2O)OCCO1 | · | · | -0.9 | · | · | ·
COc1ccc(C(C)c2cc3c(cc2OCC(=O)O)OCO3)cc1 (stereo not drawn) | 21.1* | · | · | 4.1 | -1.2 | 0.2
COC(=O)NN=Cc1cc(OC)c(O)c([N+](=O)[O-])c1 | · | · | 14.1 | · | · | ·
CCC(C)[C@H]1CNCCN1CC1(c2ccccc2)CC1 (stereo partly drawn) | 13.8* | -13.4 | -1.6 | 7.7 | -3.9 | -6.0
O=C(Nc1ccccc1C(=O)Nc1ccc(Br)cn1)c1cccc([N+](=O)[O-])c1 | -6.9 | 1.4 | 6.0 | 10.4* | -9.2 | -1.9
O=C(N/N=C/c1cccc(F)c1)c1c(O)c2c([nH]c1=O)CCCC2 | 12.1* | 10.8 | · | 6.0 | -1.7 | -0.1
Cc1cc(C)n(CCC(=O)NN=Cc2ccccc2O)n1 | · | · | -55.5 | · | · | ·
COc1cc(/C=C2/C(=O)N(c3ccc(C)c(C)c3)N=C2C)cc([N+](=O)[O-])c1O | -3.3 | -2.2 | 7.6 | 0.5 | · | ·
Cc1[nH]c(=O)[nH]c(=O)c1Sc1ccccc1[N+](=O)[O-] | 2.2 | 7.0 | 6.7 | 12.4* | -3.3 | -0.8
CC(=NNC(=O)Cc1ccccc1[N+](=O)[O-])c1cccnc1 | · | · | 6.2 | · | · | ·
CC(C)CC(NC(=O)c1ccccc1)C(=O)OCC(=O)Nc1ccc(Br)cn1 (stereo not drawn) | 9.2 | 0.6 | 3.5 | 10.7* | -0.8 | 1.6
Cc1cc(Cl)ccc1OC(C)C(=O)N1CCCN(C(=O)C(C)Oc2ccc(Cl)cc2C)CC1 (stereo not drawn) | 4.5 | -5.5 | 5.2 | 10.4* | -5.4 | -4.4
O=C(CN1CCCc2ccccc21)NN=Cc1c(O)ccc2ccccc12 | · | · | -1.4 | · | · | ·
COc1ccc(C2C(C#N)=C(C)NC(C)=C2C#N)c(OC)c1 | -24.3 | -7.2 | -5.4 | -15.9 | · | ·
CC(C)C[C@H](NC(=O)CCCn1nnc2ccccc2c1=O)C(=O)O | -6.5 | 3.2 | 0.2 | 0.0 | · | ·
COc1ccccc1C=NNC(=O)c1ccc(=O)n(C)c1 | · | · | 10.0 | · | · | ·
COc1ccc(NS(=O)(=O)c2cc(NC(=O)c3cnc(C)cn3)ccc2N2CCCC2)cc1 | -3.0 | 2.7 | 4.4 | -0.9 | · | ·
SMILES | PLC-beta3 inh | Rpn11 block | UCH37 DUB inh | PLC-gamma1 inh | PLCg1 ctr | PLCbeta3 conf
C=CCN1C(=O)C(Cc2ccc(F)cc2)SC1=NN=Cc1ccco1 (stereo not drawn) | · | · | 1.5 | · | · | ·
O=C(CSc1nnnn1C1CCCCC1)N1CCN(C(=O)c2ccco2)CC1 | -4.0 | 0.8 | 2.6 | 11.6* | -5.5 | 0.3
C=CCNC(=O)C(C(=O)OCC)C1CCCCC1 (stereo not drawn) | 13.6* | -0.2 | 3.7 | 10.2* | -2.0 | -7.9
CC1=NN(c2ccc(Cl)cc2)C(=O)C1C(c1ccccc1O)c1c(C)[nH]n(-c2ccc(Cl)cc2)c1=O (stereo not drawn) | · | 11.6 | 6.1 | · | · | ·
Cc1sc(NC(=O)CCC(=O)O)c(C#N)c1C | -5.6 | -2.1 | 2.0 | 10.7* | -7.1 | 0.9
CN1C(=O)C(O)(CC(=O)/C=C/c2ccco2)c2cc(Br)ccc21 (stereo not drawn) | -3.3 | 0.6 | 2.5 | -0.4 | · | ·
CCOc1cccc(-c2c(C(=O)NN=C(C)c3ccccn3)nnn2-c2nonc2N)c1 | · | · | -0.5 | · | · | ·
COc1ccc(CNC(=O)C(=O)NCC(c2ccco2)N2CCOCC2)cc1 (stereo not drawn) | 2.8 | -0.6 | 2.9 | 10.0* | -5.3 | -2.5
CC(=O)NC1C(OCCOc2ccc(Cl)cc2Cl)OC(COC(C)=O)C(OC(C)=O)C1OC(C)=O (stereo not drawn) | 3.8 | -6.6 | 1.7 | 10.2* | -3.8 | -0.8
Cc1ccc(CNS(=O)(=O)c2ccc([N+](=O)[O-])cc2)cc1 | -3.2 | -11.1 | 3.5 | 12.2* | 3.9 | 2.6
CC(C)Oc1ccc(C(=O)NC2CCCCC2)cc1 | 0.6 | -0.4 | 0.9 | 2.7 | · | ·
Cc1cc2nc(CO)[nH]c2cc1C | -6.1 | -0.1 | 3.6 | -3.6 | · | ·
CC1(Cc2ccc(F)cc2)C(=O)Nc2ccc(S(=O)(=O)NC3CCCCC3)cc21 (stereo not drawn) | 10.8* | 0.1 | · | 6.4 | -9.2 | -2.5
Cc1ccc(S(=O)(=O)Nc2ccccc2NS(=O)(=O)c2ccc(C)cc2)cc1 | 0.8 | 1.6 | · | 0.1 | · | ·
COc1ccc(C2C(C#N)=C(N)Nc3onc(C(C)(C)C)c32)c(OC)c1 (stereo not drawn) | 10.9* | 0.0 | 4.7 | 6.0 | -3.2 | -0.8
CN(N=Cc1cc([N+](=O)[O-])ccc1O)c1ccccc1 | · | · | -0.7 | · | · | ·
O=C1/C(=C\c2ccco2)SC(=S)N1c1ccc(O)cc1 | -1.6 | 1.9 | 1.3 | 1.2 | · | ·
CCOC(=O)N1CCN(C(=O)c2ccc(N(Cc3ccc(C)cc3)S(C)(=O)=O)cc2)CC1 | 10.2 | 6.1 | 1.1 | 11.7* | -6.4 | -6.4
Cc1ccc(NC(=S)NC(=O)C2CCCCC2)c(Br)c1 | 15.4* | 1.6 | 4.7 | 15.7* | 0.9 | 1.3
CC(/C=C/c1ccc2c(c1)OCO2)=NNC(=O)C(O)c1ccccc1 (stereo not drawn) | · | · | 0.7 | · | · | ·
CC(C)(C)c1ccc(/C=N/OCC(=O)NCc2ccc(F)cc2)cc1 | 1.8 | 4.8 | · | 12.5* | -9.5 | -6.4
COc1ccc(C(C)NC(=S)NCc2ccc(F)cc2)cc1OC (stereo not drawn) | -6.7 | -7.1 | 1.8 | 17.4* | 3.1 | 3.4
O=C(O)c1cc(NC(=O)c2cccc(N3C(=O)c4ccccc4C3=O)c2)cc(C(=O)O)c1 | -9.0 | -1.8 | 1.0 | -4.4 | · | ·
Cc1sc(NC(=O)CSc2nnnn2C2CCCC2)c(C#N)c1C | -0.8 | 4.3 | 4.4 | 2.5 | · | ·
Cc1ccc(C(C(=O)NCc2ccco2)N(CCc2ccccc2)C(=O)Cn2nnc3ccccc32)o1 (stereo not drawn) | 11.2* | -1.2 | 2.2 | 3.7 | -3.7 | -2.6
CCC(=O)Nc1cc(C(=O)OCC(=O)c2ccc(Cl)cc2Cl)ccc1C | 1.9 | 7.3 | 3.1 | 8.5 | · | ·
